From ChEMBL document CHEMBL4177761, “Highlights of the Structure-Activity Relationships of Benzimidazole Linked Pyrrolidines Leading to the Discovery of the Hepatitis C Virus NS5A Inhibitor Pibrentasvir (ABT-530)” (J Med Chem, 2018)
Numbering of substitutions follows the chain as printed.

Key:
[1] = Oral bioavailability in monkey at 2.5 mg/kg by LC-MS method; assay type: ADME, organism-based, Macaca mulatta; details: rhesus monkey, in vivo
Method in brief: (§1)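 Single dose in dog or monkey, 1 mg/kg IV or 2.5 mg/kg PO. Plasma drug measured by LC-MS after acetonitrile protein precipitation with an internal standard. Quantified by linear regression of parent/internal-standard peak-area ratio against spiked standards.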

[2] = test system: T1, Nonstructural protein 5A (Hepatitis C virus), Q5L478 [Y93C]; experiment: Inhibition of NS5A Y93C mutant in HuH7 cell infected HCV genotype 1a H77 assessed as decrease in viral replication after 4 days by luciferase reporter gene assay relative to wild type protein; details: Hepatitis C virus (isolate H77)
T1 sequence (whole entry): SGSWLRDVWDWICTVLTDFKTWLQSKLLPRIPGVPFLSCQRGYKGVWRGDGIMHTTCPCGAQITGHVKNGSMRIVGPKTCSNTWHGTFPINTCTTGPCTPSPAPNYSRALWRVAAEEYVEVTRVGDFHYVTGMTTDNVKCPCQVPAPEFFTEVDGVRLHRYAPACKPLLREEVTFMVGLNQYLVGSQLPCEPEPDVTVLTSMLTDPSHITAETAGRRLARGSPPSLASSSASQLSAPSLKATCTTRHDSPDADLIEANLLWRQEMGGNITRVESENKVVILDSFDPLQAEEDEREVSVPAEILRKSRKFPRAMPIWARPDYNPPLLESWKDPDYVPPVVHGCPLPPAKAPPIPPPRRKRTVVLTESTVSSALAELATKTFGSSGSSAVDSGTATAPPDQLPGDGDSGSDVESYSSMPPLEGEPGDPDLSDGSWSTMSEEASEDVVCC
Method in brief: (§2)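 Stable subgenomic luciferase replicons in Huh-7 cells: genotype 1a-H77 carrying NS5A substitutions M28T, Q30E, Q30R, Y93C, Y93H or Y93N, tested alongside the wild-type replicon. Cells are incubated 4 days with compound in DMEM with 5% FBS. Luciferase read-out, EC50 by 4-parameter logistic fit, and fold change versus wild type.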

[3] = AUClast in monkey at 2.5 mg/kg, po by LC-MS method; assay type: ADME, organism-based, Macaca mulatta; design: dose 2.5 mg/kg, time 0 - last, route oral; details: rhesus monkey, in vivo; method in brief: as §1
[4] = Cmax in dog at 2.5 mg/kg, po by LC-MS method; assay type: ADME, organism-based, Canis lupus familiaris; design: dose 2.5 mg/kg, route oral; details: in vivo; method in brief: as §1
[5] = Half life in monkey at 2.5 mg/kg, po by LC-MS method; assay type: ADME, organism-based, Macaca mulatta; details: rhesus monkey, in vivo; method in brief: as §1
[6] = molecular target: T2, Nonstructural protein 5A (Hepatitis C virus) (UniProt Q5L478); experiment: Inhibition of NS5A Q30E mutant in HuH7 cell infected HCV genotype 1a H77 assessed as decrease in viral replication after 4 days by luciferase reporter gene assay relative to wild type protein; details: Hepatitis C virus (isolate H77); method in brief: as §2
T2 sequence (whole entry): T1 sequence (whole entry) with C93Y

[7] = test system: T3, Nonstructural protein 5A (Hepatitis C virus), Q5L478 [Y93H]; experiment: Inhibition of NS5A Y93H mutant in HuH7 cell infected HCV genotype 1b Con1 assessed as decrease in viral replication after 4 days by luciferase reporter gene assay relative to wild type protein; details: Hepatitis C virus (isolate Con1)
T3 sequence (whole entry): T1 sequence (whole entry) with C93H
Method in brief: as §2, with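 “1b-Con1” for “1a-H77”, “NS5A” for “NS5A substitutions M28T, Q30E, Q30R, Y93C,”, “from a” for “by”, “expressed as” for “and”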

[8] = AUClast in dog at 1 mg/kg, iv by LC-MS method; assay type: ADME, organism-based, Canis lupus familiaris; design: dose 1 mg/kg, route intravenous, time 0 - last; details: in vivo; method in brief: as §1
[9] = Half life in dog at 2.5 mg/kg, po by LC-MS method; assay type: ADME, organism-based, Canis lupus familiaris; details: in vivo; method in brief: as §1
[10] = Plasma clearance in dog at 1 mg/kg, iv by LC-MS method; assay type: ADME, organism-based, Canis lupus familiaris; method in brief: as §1
[11] = Plasma clearance in monkey at 1 mg/kg, iv by LC-MS method; assay type: ADME, organism-based, Macaca mulatta; details: rhesus monkey; method in brief: as §1
[12] = Half life in rat at 3 mg/kg, po by LC-MS method; assay type: ADME, organism-based; details: in vivo
Method in brief: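 Single dose, 3 mg/kg, in mouse or rat. IV vehicle: DMSO:Tween 80:PEG-400:D5W 2:5:20:73 (v/v). PO vehicle: Phosol 53 MCT:PEG-400:Poloxamer 124:Cremophor RH40 40:20:20:20 (w/w). Acetonitrile protein precipitation, then LC-MS/MS in negative-ion MRM against an internal standard; LOQ ~20 ng/mL.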

COC(=O)N[C@H](C(=O)N1CCC[C@H]1c1nc2cc([C@H]3CC[C@H](c4cc5nc([C@@H]6CCCN6C(=O)[C@@H](NC(=O)OC)[C@@H](C)OC)[nH]c5cc4F)N3c3cc(F)c(N4CCC(c5ccc(F)cc5)CC4)c(F)c3)c(F)cc2[nH]1)[C@@H](C)OC [PIBRENTASVIR]
bioavailability [1]: 14.1%
fold change (FC) [2]: 1.7
AUC(0-t) [3]: 2250 ng·h/mL
Cmax [4]: 562 nM
half-life [5]: 5.69 h
fold change (FC) [6]: 2.4
fold change (FC) [7]: 0.6
AUC(0-t) [8]: 10600 ng·h/mL
half-life [9]: 8.3 h
clearance [10]: 1.62 mL/min/kg
clearance [11]: 2.5 mL/min/kg
half-life [12]: 7 h
